# Data: ChEMBL document CHEMBL1221188, “Small-molecule activation of procaspase-3 to caspase-3 as a personalized anticancer strategy” (Nat Chem Biol, 2006)
# The source made the active and inactive calls. No cut-off for these calls is given here.
# Legend:
# [1] = biological target: T1, Caspase-3 (Homo sapiens, UniProt P42574); experiment: Activation of N-terminal His6-tagged recombinant procaspase-3 expressed in Escherichia coli assessed as hydrolysis of acetyl-DEVD-p-nitroanilide after 2 hrs by SDS-PAGE
# T1 sequence (P42574 whole entry): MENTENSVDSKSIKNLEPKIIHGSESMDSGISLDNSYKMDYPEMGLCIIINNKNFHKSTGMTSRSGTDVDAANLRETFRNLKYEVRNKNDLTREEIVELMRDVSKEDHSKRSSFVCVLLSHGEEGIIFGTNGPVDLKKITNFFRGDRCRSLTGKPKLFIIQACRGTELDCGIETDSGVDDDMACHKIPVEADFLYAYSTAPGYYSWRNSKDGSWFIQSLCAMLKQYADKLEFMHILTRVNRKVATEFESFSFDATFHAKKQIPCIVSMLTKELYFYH
# [2] = system: HL-60; experiment: Induction of apoptosis in human HL60 cells assessed as increase in PARP1 cleavage at 100 uM after 12 hrs by fluorescence assay; assay type: functional, cell-based
# In short: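 HL-60 cells given NAD+ with or without drug for various times, then lysed in PARP buffer with 25 mM H2O2 (60 min, 37 °C). Remaining NAD+ was measured fluorometrically after KOH/acetophenone (10 min, 4 °C) and formic acid (5 min, 110 °C). PARP activity is expressed relative to control wells.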
# [3] = system: HL-60; experiment: Induction of apoptosis in human HL60 cells assessed as mitochondrial membrane depolarization at 10 uM after 12 hrs by fluorescence assay; assay type: functional, cell-based
# In short: (§1)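 HL-60 cells exposed to drug in DMSO or DMSO alone for various times, stained with JC-9 dye for 10 min at room temperature, then analysed by flow cytometry at 525/675 nm on 50,000 cells. Depolarization was derived from the red-channel shift.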
# [4] = system: HL-60; experiment: Induction of apoptosis in human HL60 cells assessed as increase in caspase-3 activity at 10 uM after 12 hrs; assay type: functional, cell-based
# In short: (§2)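 HL-60 cells were treated with a range of drug concentrations for various times, then washed. They were lysed by sonication in ice-cold caspase assay buffer and given Ac-DEVD-pNA. Absorbance at 405 nm was read every 2 min for 2 h, and the cleavage rate came from the linear slope.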
# [5] = system: HL-60; experiment: Induction of apoptosis in human HL60 cells assessed as increase in PARP1 cleavage at 10 uM after 12 hrs by fluorescence assay; assay type: functional, cell-based
# [6] = system: Mus musculus; experiment: Toxicity in BALB/c mouse xenografted with human NCI-H226 cells assessed as effect on body weight at 100 mg/kg, po administered from day 1 to 4 and day 7 to 11 measured after 28 days; assay type: organism-based; set-up: dose 100 mg/kg, route oral; settings: in vivo, 672 h
# In short: (§3)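 Male athymic nude mice received 2 × 10^6 NCI-H226 cells by tail-vein injection. Dosing was 100 mg/kg by oral gavage in 24:1 vegetable oil/DMSO once daily on days 1–4 and 7–11, against vehicle, four mice per group. Body weight was followed. At 28 d the lungs were examined, sectioned, stained and imaged for tumor burden.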
# [7] = system: HL-60; experiment: Induction of apoptosis in human HL60 cells assessed early apoptotic cells at 5 uM after 28 hrs using annexin V-propidium iodide staining by flow cytometry; assay type: functional
# [8] = Plasma concentration in BALB/c mouse xenografted with human ACHN cells at 5 mg administered via pellet measured after 54 days of tumor implantation; assay type: ADME, organism-based
# [9] = system: HL-60; experiment: Induction of apoptosis in human HL60 cells assessed late apoptotic cells at 5 uM after 28 hrs using annexin V-propidium iodide staining by flow cytometry; assay type: functional
# [10] = system: HL-60; experiment: Induction of apoptosis in human HL60 cells assessed non-viable necrotic cells at 100 uM after 20 hrs using annexin V-propidium iodide staining by flow cytometry; assay type: functional
# In short: (§4)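 HL-60 cells treated 20 h at 37 °C with 100 µM drug in DMSO or DMSO alone; washed, stained with annexin V–Alexa Fluor 488 (15 min, 23 °C) plus propidium iodide; flow cytometry at 525 and 675 nm, ≥50,000 cells per experiment.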
# [11] = biological target: Caspase-3 (Homo sapiens, UniProt P42574, D179A); experiment: Activation of N-terminal His6-tagged recombinant procaspase-3 D179A mutant expressed in Escherichia coli assessed as hydrolysis of acetyl-DEVD-p-nitroanilide after 2 hrs by SDS-PAGE; settings: in the assay text read “by spectrophotometry” for “by SDS-PAGE”
# In short: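 Alanine substitution in the procaspase-3 safety-catch Asp-Asp-Asp triad (Asp179, Asp180, Asp181). The wild-type or mutant proenzyme was incubated with a range of compound concentrations for 12 h at 37 °C. Ac-DEVD-pNA was then added and absorbance at 405 nm was read every 2 min for 2 h. Activity was taken from the linear-phase slope and expressed as relative increase per mutant.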
# [12] = system: HL-60; experiment: Induction of apoptosis in human HL60 cells assessed as mitochondrial membrane depolarization at 100 uM after 12 hrs by fluorescence assay; assay type: functional, cell-based; in short: as §1
# [13] = system: HL-60; experiment: Inhibition of apoptosis in human HL60 cells at 100 uM after 24 hrs using annexin V-propidium iodide staining by flow cytometry in presence of pan-caspase inhibitor Z-VAD-FMK; assay type: functional, cell-based
# [14] = system: HL-60; experiment: Induction of apoptosis in human HL60 cells assessed as chromatin condensation at 100 uM after 20 hrs measured by Hoechst-33258 staining; assay type: functional, cell-based
# In short: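 HL-60 cells were treated 20 h with 100 µM drug in DMSO against a DMSO control. Cells were then fixed in ice-cold ethanol overnight at 4 °C and stained with Hoechst-33258 for 30 min at room temperature. Condensed chromatin was viewed microscopically at 400× magnification.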
# [15] = Cytotoxicity against human colon cancer cells after 24 hrs by MTS/PMS assay; assay type: functional, cell-based; settings: Cancer cell lines
# [16] = system: HL-60; experiment: Induction of apoptosis in human HL60 cells assessed as increase in caspase-3 activity at 100 uM after 12 hrs; assay type: functional, cell-based; in short: as §2
# [17] = system: HL-60; experiment: Induction of apoptosis in human HL60 cells assessed late apoptotic cells at 100 uM after 20 hrs using annexin V-propidium iodide staining by flow cytometry; assay type: functional; in short: as §4
# [18] = system: NCI-H226; experiment: Antitumor activity against human NCI-H226 cells xenografted in BALB/c mouse assessed as suppression of tumor metastasis at 100 mg/kg, po administered from day 1 to 4 and day 7 to 11 measured after 28 days; assay type: functional, organism-based; set-up: dose 100 mg/kg; in short: as §3
# [19] = Cytotoxicity against human colon cells after 24 hrs by MTS/PMS assay; assay type: cell-based; settings: Colon cell
# [20] = system: HL-60; experiment: Induction of apoptosis in human HL60 cells assessed early apoptotic cells at 100 uM after 20 hrs using annexin V-propidium iodide staining by flow cytometry; assay type: functional; in short: as §4
# [21] = system: NCI-H226; experiment: Antitumor activity against human NCI-H226 cells xenografted in po dosed BALB/c mouse administered SID for 21 days assessed as retardation of tumor growth measured after 1 week post last dose; assay type: functional, organism-based
# In short: (§5)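 Male athymic BALB/c nude mice, 5 weeks old; 2 × 10^6 NCI-H226 cells injected subcutaneously into the flanks, eight mice per group, three tumors per mouse. Once tumors reached about 50 mm3 (~4 weeks), 0, 50 or 100 mg/kg was given by oral gavage in 24:1 vegetable oil/DMSO once daily for 21 d. Caliper volume (v = 0.5·a·b2) and body weight tracked; killed 1 week later.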
# [22] = system: NCI-H226; experiment: Induction of apoptosis in human NCI-H226 cells isolated from BALB/c mouse xenograft assessed as DNA fragmentation at 50 mg/kg, po SID for 21 days measured after 1 week post last dose by TUNEL assay; assay type: functional, organism-based; set-up: dose 50 mg/kg
# In short: (§6)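 Subcutaneous NCI-H226 tumors from nude mice dosed orally (50 or 100 mg/kg daily for 21 d in 24:1 vegetable oil/DMSO) were resected at end of study, sectioned and scored by TUNEL staining.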
# [23] = system: Mus musculus; experiment: Toxicity in BALB/c mouse xenografted with human NCI-H226 cells assessed as effect on body weight at 50 to 100 mg/kg, po SID for 21 days measured after 1 week post last dose; assay type: organism-based; set-up: dose 50-100 mg/kg, route oral; settings: in vivo, 168 h; in short: as §5
# [24] = system: HL-60; experiment: Induction of apoptosis in human HL60 cells assessed non-viable necrotic cells at 5 uM after 28 hrs using annexin V-propidium iodide staining by flow cytometry; assay type: functional
# [25] = system: NCI-H226; experiment: Antitumor activity against human NCI-H226 cells isolated from BALB/c mouse xenograft assessed as decrease in metastatic tumor burden at 100 mg/kg, po administered from day 1 to 4 and day 7 to 11 measured after 28 days by imaging assay; assay type: functional, organism-based; set-up: dose 100 mg/kg; in short: as §3
# [26] = system: NCI-H226; experiment: Induction of apoptosis in human NCI-H226 cells isolated from BALB/c mouse xenograft assessed as DNA fragmentation at 100 mg/kg, po SID for 21 days measured after 1 week post last dose by TUNEL assay; assay type: functional, organism-based; set-up: dose 100 mg/kg; in short: as §6
# [27] = system: Mus musculus; experiment: Toxicity in BALB/c mouse xenografted with human ACHN cells assessed as effect on food intake at 5 mg administered via pellet measured after 54 days of tumor implantation; assay type: organism-based; settings: in vivo, other, 1296 h
# In short: (§7)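 Ovariectomized female athymic BALB/c nu/nu mice; ACHN cells in Matrigel injected subcutaneously into four flanks. After 4 weeks (mean tumor area 34.3 mm2), 20-mg cholesterol pellets with 0, 1 or 5 mg drug implanted subcutaneously; six mice per group. Tumor volume v = 0.5·a·b2 measured weekly. Food intake over two consecutive 24-h periods at study end (8 weeks post-implant).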
# [28] = system: HL-60; experiment: Induction of apoptosis in human HL60 cells assessed as increase in caspase-3 activity at 100 uM up to 2 hrs; assay type: functional; in short: as §2
# [29] = system: HL-60; experiment: Induction of apoptosis in human HL60 cells assessed viable cells at 100 uM after 20 hrs using annexin V-propidium iodide staining by flow cytometry; assay type: functional; in short: as §4
# [30] = system: ACHN; experiment: Antitumor activity against human ACHN cells xenografted in BALB/c mouse assessed as tumor growth at 5 mg administered via pellet measured after 54 days of tumor implantation; in short: as §7
# [31] = system: HL-60; experiment: Induction of apoptosis in human HL60 cells assessed viable cells at 5 uM after 28 hrs using annexin V-propidium iodide staining by flow cytometry; assay type: functional
# Sequence of Caspase-3 (Homo sapiens, UniProt P42574, D179A) (P42574 176-277 D179A limits assumed, one chain of several): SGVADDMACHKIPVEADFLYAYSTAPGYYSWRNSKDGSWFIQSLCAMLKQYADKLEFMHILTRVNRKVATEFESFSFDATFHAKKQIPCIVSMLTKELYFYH
compound,measurement,setting,value
c1ccc(CN2CCNCC2)cc1,EC50,[1],> 50 µM
CN1CCN(CC(=O)N/N=C/c2ccccc2O)CC1,EC50,[1],> 50 µM
C/C=N/NC(=O)CN1CCN(Cc2ccccc2)CC1,EC50,[1],> 50 µM
NNC(=O)CN1CCN(Cc2ccccc2)CC1,EC50,[1],> 50 µM
CCOC(=O)CN1CCN(Cc2ccccc2)CC1,EC50,[1],> 50 µM
c1ccc(CN2CCN(Cc3ccccc3)CC2)cc1,EC50,[1],> 50 µM
O=C(CN1CCN(Cc2ccccc2)CC1)N/N=C/c1ccccc1,EC50,[1],> 50 µM
COc1cc([C@@H]2c3cc4c(cc3[C@@H](O[C@@H]3O[C@@H]5CO[C@@H](C)O[C@H]5[C@H](O)[C@H]3O)[C@H]3COC(=O)[C@H]23)OCO4)cc(OC)c1O,Activity,[2],Active
same,Activity,[3],Active
same,Activity,[4],Active
same,Activity,[5],Active
CCOC(=O)CN1CCNCC1 [ETHYL PIPERAZINOACETATE],EC50,[1],> 50 µM
C=CCc1cccc(/C=N/NC(=O)CN2CCN(Cc3ccccc3)CC2)c1O [PAC-1],Activity,[6],Non-toxic
same,Activity,[7],80.75%
same,Activity,[2],Active
same,concentration at 1296 h,[8],4.4 nM
same,Activity,[9],8.73%
same,Activity,[10],0.4%
same,EC50,[11],131 µM
same,Activity,[12],inactive
same,Activity,[13],inactive
same,Activity,[14],Active
same,IC50,[15],3 nM
same,Activity,[16],Active
same,Activity,[17],9.6%
same,Activity,[18],Active
same,IC50,[19],5.02 µM
same,Activity,[20],80.2%
same,inhibition,[21],Dose-dependent effect
same,Activity,[22],Active
same,Activity,[23],Non-toxic
same,Activity,[24],0.26%
same,Activity,[25],Active
same,Activity,[26],Active
same,Activity,[27],Non-toxic
same,Activity,[28],50%
same,Activity,[5],Active
same,Activity,[29],9.8%
same,Activity,[30],Active
same,inhibition,[30],Active
same,Activity,[31],10.26%
